Reference: PubChem BioAssay AID602134 (Broad Institute, 2011)
Active and inactive are the calls of the source.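 The calls were made as follows: active = falling transferrin uptake with a fitted half-maximal potency at or below twice the top valid tested dose; inconclusive = flat fit with a 30 to 70% drop, or poor fit; inactive = the rest.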

Experiment: transferrin receptor uptake blockade – imaging, Alexa594-transferrin, dry powder, selectivity assay for SR-BI HDL uptake inhibitor project, dose response (AID 602134)
Conditions: mSR-BI cells; series mostly up to 35 µM
In short: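 Reagent: Alexa-594-labelled transferrin at 30 µg/mL final. Test system: mSR-BI cells. Times: transferrin uptake 30 min at 37 °C, stopped on ice. Read-out basis: normalized percent of cells with above-threshold perinuclear transferrin. Buffer or medium: serum-free DMEM with 1% BSA after serum wash. Measured by: high-content fluorescence imaging of Alexa-594 transferrin, DAPI nuclear stain.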

outcome, inactive:
C[C@@H]1CN([C@H](C)CO)C(=O)c2cc(NC(=O)Cc3cn(C)c4ccccc34)ccc2O[C@H]1CN(C)S(=O)(=O)c1ccc(Cl)cc1
CCCCCCC1CCC/C1=N\NC(N)=S (configuration not stated)
CCC(=O)N1CCc2cc(-c3csc(NC(=O)c4cccc(OC)c4)n3)ccc21
CC(=O)N1CCc2cc(-c3nc(NC(=O)c4cccc(OC(F)(F)F)c4)sc3C)ccc21
CCC(=O)N1CC(C)(C)c2cc(-c3csc(NC(=O)c4cc(OC)cc(OC)c4)n3)ccc21
CCC(=O)N1CCc2cc(-c3csc(NC(=O)c4ccc(F)c(OC)c4)n3)ccc21
C[C@H](C(=O)NC1CCCC1)N(C(=O)Cn1nnc(-c2ccc3c(c2)OCO3)n1)C1CCCCC1
COCC(=O)N1CCc2cc(-c3csc(NC(=O)c4cc(OC)cc(OC)c4)n3)ccc21
COc1c(NC(=O)C(=O)c2ccc(OCCN3CCOCC3)c3ccccc23)cc(C(C)(C)C)cc1NS(C)(=O)=O
CCNC(=O)N1CCc2cc(-c3csc(NC(=O)c4cc(OC)cc(OC)c4)n3)ccc21
COc1cc(OC)cc(C(=O)Nc2nc(-c3ccc4c(c3)CCN4C(=O)CN(C)C)cs2)c1
COc1ccc(-c2cc(CC(=O)N(C3CCCCC3)C(C)C(=O)NC3CCCC3)no2)cc1OC (configuration not stated)
